Consider one compound from ChEMBL document CHEMBL2177098, “Synthesis and evaluation of novel ¹⁸F labeled 2-pyridinylbenzoxazole and 2-pyridinylbenzothiazole derivatives as ligands for positron emission tomography (PET) imaging of β-amyloid plaques” (J Med Chem, 2012).

Holding throughout (assay type): ADME, organism-based
Data set [1] deals with Blood. Nature of the data set: Drug uptake in ICR mouse blood at 370 kBq/100 ul, iv at 10 mins by gamma-counting analysis. Conditions: in vivo; call rule not given here. In short, it runs like this: (§1)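 Male ICR mice (5 weeks, about 20 g) got 18F tracer in saline (370 KBq per 100 μL) via tail vein; n = 5 per time point, killed at 2, 10, 30, 60 min. Organs weighed and γ-counted; percent dose per gram wet tissue from comparison with diluted injectate aliquots.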

The subject of another data set is Heart. Nature of the data set: Drug uptake in ICR mouse heart at 370 kBq/100 ul, iv at 2 mins by gamma-counting analysis. Particulars: in vivo. In outline: as §1
For data set [2], the system named is Spleen. Nature of the data set: Drug uptake in ICR mouse spleen at 370 kBq/100 ul, iv at 2 mins by gamma-counting analysis. Particulars: in vivo. In short, it runs like this:
as §1

The subject of data set [3] is Liver. Nature of the data set: Drug uptake in ICR mouse liver at 370 kBq/100 ul, iv at 60 mins by gamma-counting analysis. Particulars: in vivo, 1 h. In short, it runs like this: as §1
The test system of data set [4] is Blood. Nature of the data set: Drug uptake in ICR mouse blood at 370 kBq/100 ul, iv at 60 mins by gamma-counting analysis. Conditions: in vivo, 1 h. In outline: as §1
Data set [5] relates to Liver. Nature of the data set: Drug uptake in ICR mouse liver at 370 kBq/100 ul, iv at 10 mins by gamma-counting analysis. Particulars: in vivo. In outline:
as §1

The test system of another data set is Kidney. As to the kind of experiment: Drug uptake in ICR mouse kidney at 370 kBq/100 ul, iv at 30 mins by gamma-counting analysis. Conditions: in vivo, 0.5 h. In outline:
as §1

A further data set deals with Lung. Nature of the data set: Drug uptake in ICR mouse lung at 370 kBq/100 ul, iv at 10 mins by gamma-counting analysis. Particulars: in vivo. In short, it runs like this:
as §1

The test system of data set [6] is Spleen. Nature of the data set: Drug uptake in ICR mouse spleen at 370 kBq/100 ul, iv at 30 mins by gamma-counting analysis. Particulars: in vivo, 0.5 h. In outline:
as §1

For a further data set, the system named is Stomach. Nature of the data set: Drug uptake in ICR mouse stomach assessed per organ at 370 kBq/100 ul, iv at 30 mins by gamma-counting analysis. Conditions: in vivo, 0.5 h. In outline: (§2)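 Male ICR mice (5 weeks, about 20 g) got 18F tracer in saline (370 KBq per 100 μL) via tail vein; n = 5 per time point, killed at 2, 10, 30, 60 min. Organs removed and γ-counted against diluted injectate; expressed as % injected dose per organ.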

The test system of data set [7] is Blood. As to the kind of experiment: Drug uptake in ICR mouse blood at 370 kBq/100 ul, iv at 2 mins by gamma-counting analysis. Particulars: in vivo. In short, it runs like this:
as §1

Data set [8] concerns Brain. Nature of the data set: Drug uptake in ICR mouse brain at 370 kBq/100 ul, iv at 10 mins by gamma-counting analysis. Conditions: in vivo. In outline:
as §1

The next data set deals with Intestine. Nature of the data set: Drug uptake in ICR mouse intestine assessed per organ at 370 kBq/100 ul, iv at 10 mins by gamma-counting analysis. Particulars: in vivo. In outline: as §2
The subject of data set [9] is Spleen. Nature of the data set: Drug uptake in ICR mouse spleen at 370 kBq/100 ul, iv at 10 mins by gamma-counting analysis. Particulars: in vivo. In outline:
as §1

In data set [10] the test system is Brain. Nature of the data set: Drug uptake in wild type C57BL6 mouse brain at 19.2 MBq, iv after 30 mins by autoradiographic analysis. Conditions: in vivo, 0.5 h.
The subject of data set [11] is Blood. Nature of the data set: Drug uptake in ICR mouse blood at 370 kBq/100 ul, iv at 30 mins by gamma-counting analysis. Particulars: in vivo, 0.5 h. In short, it runs like this: as §1

For the compound `CNc1ccc(-c2nc3cc(OCC[18F])ccc3o2)cn1`, the Drug uptake in the data set on Blood [1] stood at 2.55 % ID/g; with Heart, 4.66 % ID/g; with Spleen [2], 3.32 % ID/g; in the data set on Liver [3], 2.64 % ID/g; with Blood [4] it was 3.2 % ID/g; in the data set with Liver [5], 8.5 % ID/g. Also, the Drug uptake is listed as 2.17 % ID/g with Kidney; 2.8 % ID/g with Lung; 1.63 % ID/g with Spleen [6]; 3.11 %ID in the data set on Stomach; 3.36 % ID/g in the data set on Blood [7]; 2.24 % ID/g with Brain [8]. The Drug uptake in the data set with Intestine is reported as 19.61 %ID; with Spleen [9] it was 2.13 % ID/g; with Brain [10] it was “Not Active”; with Blood [11], 2.55 % ID/g.
